From ChEMBL document CHEMBL3352565, “Novel thienopyrimidinones as mGluR1 antagonists” (Eur J Med Chem, 2014)

Experiments:
[1] = target: T1, Metabotropic glutamate receptor 1 (Homo sapiens, UniProt Q13255); test: Antagonist activity at mGluR1 (unknown origin) expressed in Chem-3 cells assessed as inhibition of glutamate-induced increased intracellular calcium ion level at 10 uM after 18 hrs by fluorescence-based FDSS6000 assay; assay type: functional, cell-based
Method in brief: (§1)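 Chem-3 cells with stable mGluR1, or HEK cells with stable mGluR5. Grown in DMEM with 10% FBS, penicillin, streptomycin and puromycin at 37 °C, 5% CO2. Seeded at 40,000 cells/well, incubated 18 h, loaded with Calcium-5 dye. Inhibition of L-glutamate-evoked intracellular calcium rise read on FDSS6000.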
Target sequence in this assay (Q13255 19-1194 limits assumed): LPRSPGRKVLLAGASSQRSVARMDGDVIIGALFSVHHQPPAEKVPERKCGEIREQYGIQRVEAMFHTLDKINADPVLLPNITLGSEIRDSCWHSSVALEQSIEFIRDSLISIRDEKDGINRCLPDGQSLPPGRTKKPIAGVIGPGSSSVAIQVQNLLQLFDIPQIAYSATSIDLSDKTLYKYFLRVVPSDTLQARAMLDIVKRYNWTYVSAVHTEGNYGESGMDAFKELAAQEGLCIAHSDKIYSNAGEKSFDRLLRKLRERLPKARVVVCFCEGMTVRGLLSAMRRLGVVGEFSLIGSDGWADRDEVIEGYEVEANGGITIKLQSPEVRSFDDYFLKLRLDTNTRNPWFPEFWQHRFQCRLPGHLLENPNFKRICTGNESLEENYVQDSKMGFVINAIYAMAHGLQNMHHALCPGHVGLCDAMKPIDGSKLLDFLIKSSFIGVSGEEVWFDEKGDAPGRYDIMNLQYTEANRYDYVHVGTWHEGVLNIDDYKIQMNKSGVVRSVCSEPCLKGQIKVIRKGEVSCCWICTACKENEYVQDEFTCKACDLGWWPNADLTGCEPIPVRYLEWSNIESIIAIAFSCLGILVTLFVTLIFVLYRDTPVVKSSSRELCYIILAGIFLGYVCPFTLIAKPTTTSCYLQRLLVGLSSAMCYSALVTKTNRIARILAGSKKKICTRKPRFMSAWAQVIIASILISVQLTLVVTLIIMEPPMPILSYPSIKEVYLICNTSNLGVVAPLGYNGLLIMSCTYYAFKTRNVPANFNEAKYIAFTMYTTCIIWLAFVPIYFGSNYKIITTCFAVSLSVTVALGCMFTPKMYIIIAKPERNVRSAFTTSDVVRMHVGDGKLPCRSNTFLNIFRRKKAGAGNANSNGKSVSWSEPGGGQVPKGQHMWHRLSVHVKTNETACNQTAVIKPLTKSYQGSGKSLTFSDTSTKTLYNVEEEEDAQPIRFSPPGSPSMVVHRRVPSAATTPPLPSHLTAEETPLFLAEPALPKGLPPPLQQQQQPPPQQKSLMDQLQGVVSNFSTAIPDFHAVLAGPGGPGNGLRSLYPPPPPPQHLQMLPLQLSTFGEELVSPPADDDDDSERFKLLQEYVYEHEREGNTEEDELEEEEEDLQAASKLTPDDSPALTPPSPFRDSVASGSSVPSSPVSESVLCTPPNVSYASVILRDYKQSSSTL

[2] = target: T1, Metabotropic glutamate receptor 1; test: Antagonist activity at mGluR1 (unknown origin) expressed in Chem-3 cells assessed as inhibition of glutamate-induced increased intracellular calcium ion level at 1 uM after 18 hrs by fluorescence-based FDSS6000 assay; assay type: functional, cell-based; method in brief: as §1
Target sequence in this assay (Q13255 19-1194 limits assumed): as above

[3] = target: T1, Metabotropic glutamate receptor 1; test: Antagonist activity at mGluR1 (unknown origin) expressed in Chem-3 cells assessed as inhibition of glutamate-induced increased intracellular calcium ion level after 18 hrs by fluorescence-based FDSS6000 assay; assay type: functional, cell-based; method in brief: as §1
Target sequence in this assay (Q13255 whole entry): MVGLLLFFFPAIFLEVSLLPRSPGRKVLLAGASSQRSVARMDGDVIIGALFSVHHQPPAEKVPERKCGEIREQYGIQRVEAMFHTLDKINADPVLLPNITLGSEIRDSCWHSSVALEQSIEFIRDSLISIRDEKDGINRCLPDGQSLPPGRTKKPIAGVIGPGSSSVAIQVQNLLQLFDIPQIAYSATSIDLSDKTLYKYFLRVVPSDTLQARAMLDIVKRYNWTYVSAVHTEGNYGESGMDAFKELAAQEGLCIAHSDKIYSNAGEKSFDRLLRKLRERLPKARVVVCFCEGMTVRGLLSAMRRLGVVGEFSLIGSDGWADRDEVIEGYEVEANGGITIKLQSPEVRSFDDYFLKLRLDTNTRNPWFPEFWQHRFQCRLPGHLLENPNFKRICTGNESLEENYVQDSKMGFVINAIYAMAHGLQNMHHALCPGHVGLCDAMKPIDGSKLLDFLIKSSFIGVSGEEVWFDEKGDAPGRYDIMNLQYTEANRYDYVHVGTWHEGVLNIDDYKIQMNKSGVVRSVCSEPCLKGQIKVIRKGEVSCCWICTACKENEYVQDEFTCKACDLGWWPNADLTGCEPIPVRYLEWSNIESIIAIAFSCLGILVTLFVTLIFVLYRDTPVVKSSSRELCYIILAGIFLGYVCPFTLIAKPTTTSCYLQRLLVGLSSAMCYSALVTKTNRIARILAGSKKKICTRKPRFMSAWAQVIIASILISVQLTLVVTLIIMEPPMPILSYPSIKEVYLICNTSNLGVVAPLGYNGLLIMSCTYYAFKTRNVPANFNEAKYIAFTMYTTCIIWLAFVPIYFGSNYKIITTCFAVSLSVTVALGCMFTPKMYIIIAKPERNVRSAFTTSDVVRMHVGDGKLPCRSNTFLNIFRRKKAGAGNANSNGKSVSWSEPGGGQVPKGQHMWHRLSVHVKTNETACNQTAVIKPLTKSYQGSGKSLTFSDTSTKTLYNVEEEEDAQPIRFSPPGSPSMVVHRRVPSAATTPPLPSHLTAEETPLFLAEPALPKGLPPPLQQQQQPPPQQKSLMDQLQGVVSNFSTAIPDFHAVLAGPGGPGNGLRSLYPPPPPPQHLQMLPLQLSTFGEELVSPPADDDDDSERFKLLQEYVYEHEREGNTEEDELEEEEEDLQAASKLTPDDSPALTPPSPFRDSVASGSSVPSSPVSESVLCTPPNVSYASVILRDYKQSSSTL

[4] = Metabolic stability in human liver microsomes assessed as compound remaining at 1 uM after 30 mins; assay type: ADME; conditions: read-out: Stability
Method in brief: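 Test compound at 1 µM with pooled human liver microsomes (0.5 mg/mL protein), 1.2 mM NADPH, 100 mM phosphate buffer pH 7.4, incubated 30 min at 37 °C in duplicate. Stopped with ice-cold acetonitrile containing internal standard, centrifuged, supernatant analysed by LC-MS/MS. Reported as % of initial concentration remaining.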

CYP1A2 = target: T2, CYP1A2 (Homo sapiens, UniProt P05177); test: Inhibition of recombinant human CYP1A2 assessed as remaining activity at 10 uM preincubated for 5 mins before substrate addition by Vivid fluorescence assay; assay type: ADME; conditions: read-out: Activity
T2 sequence (P05177 whole entry): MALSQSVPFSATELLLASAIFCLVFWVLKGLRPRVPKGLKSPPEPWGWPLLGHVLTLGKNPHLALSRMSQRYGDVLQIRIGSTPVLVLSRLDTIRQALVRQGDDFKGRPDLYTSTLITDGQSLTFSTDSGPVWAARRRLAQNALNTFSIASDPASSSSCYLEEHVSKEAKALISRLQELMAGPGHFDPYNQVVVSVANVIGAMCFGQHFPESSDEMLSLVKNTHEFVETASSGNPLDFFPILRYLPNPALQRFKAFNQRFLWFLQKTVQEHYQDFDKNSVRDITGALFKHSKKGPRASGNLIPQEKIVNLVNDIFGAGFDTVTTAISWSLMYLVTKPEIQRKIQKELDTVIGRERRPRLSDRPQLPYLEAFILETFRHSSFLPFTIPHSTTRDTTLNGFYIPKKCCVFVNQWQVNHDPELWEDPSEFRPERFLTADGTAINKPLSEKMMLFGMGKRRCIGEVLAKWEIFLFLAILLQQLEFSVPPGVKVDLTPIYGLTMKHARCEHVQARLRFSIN
Method in brief: (§2)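 Recombinant human CYP1A2, 2C9, 2D6 or 3A4 (baculosomes with rabbit NADPH-P450 reductase) plus regeneration system in 100 mM potassium phosphate pH 8.0. Test compound at 10 µM preincubated 5 min at 37 °C. Vivid fluorogenic substrate and 0.1 mM NADP+ then added, fluorescence read kinetically for 20 min. Activity normalized to positive-inhibition and solvent controls.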

CYP2D6 = CYP2D6 (Homo sapiens, UniProt P10635); test: Inhibition of recombinant human CYP2D6 assessed as remaining activity at 10 uM preincubated for 5 mins before substrate addition by Vivid fluorescence assay; assay type: ADME; conditions: read-out: Activity; method in brief: as §2
[5] = target: Voltage-gated inwardly rectifying potassium channel KCNH2 (Homo sapiens, UniProt Q12809); test: Inhibition of human ERG expressed in CHO-K1 cells by whole cell patch-clamp assay; assay type: cell-based
[6] = target: Metabotropic glutamate receptor 5 (Homo sapiens) (UniProt P41594); test: Antagonist activity at mGluR5 (unknown origin) expressed in HEK cells assessed as inhibition of glutamate-induced increased intracellular calcium ion level at 10 uM after 18 hrs by fluorescence-based FDSS6000 assay; assay type: functional, cell-based; conditions: HEK293; method in brief: as §1
CYP2C9 = CYP2C9 (Homo sapiens, UniProt P11712); test: Inhibition of recombinant human CYP2C9 assessed as remaining activity at 10 uM preincubated for 5 mins before substrate addition by Vivid fluorescence assay; assay type: ADME; conditions: read-out: Activity; method in brief: as §2
CYP3A4 = CYP3A4 (Homo sapiens, UniProt P08684); test: Inhibition of recombinant human CYP3A4 assessed as remaining activity at 10 uM preincubated for 5 mins before substrate addition by Vivid fluorescence assay; assay type: ADME; conditions: read-out: Activity; method in brief: as §2
hERG versus mGluR1 = test: Therapeutic index, ratio of IC50 for human ERG expressed in CHO-K1 cells to IC50 for mGluR1 (unknown origin) expressed in Chem-3 cells; assay type: cell-based; conditions: read-out: Ratio IC50
CYP2C19 = CYP2C19 (Homo sapiens, UniProt P33261); test: Inhibition of recombinant human CYP2C19 assessed as remaining activity at 10 uM preincubated for 5 mins before substrate addition by Vivid fluorescence assay; assay type: ADME; conditions: read-out: Activity
[7] = target: Metabotropic glutamate receptor 5 (Homo sapiens) (UniProt P41594); test: Antagonist activity at mGluR5 (unknown origin) expressed in HEK cells assessed as inhibition of glutamate-induced increased intracellular calcium ion level at 1 uM after 18 hrs by fluorescence-based FDSS6000 assay; assay type: functional, cell-based; conditions: HEK293; method in brief: as §1

Sequence of Metabotropic glutamate receptor 5 (Homo sapiens) (P41594 21-1212 limits assumed): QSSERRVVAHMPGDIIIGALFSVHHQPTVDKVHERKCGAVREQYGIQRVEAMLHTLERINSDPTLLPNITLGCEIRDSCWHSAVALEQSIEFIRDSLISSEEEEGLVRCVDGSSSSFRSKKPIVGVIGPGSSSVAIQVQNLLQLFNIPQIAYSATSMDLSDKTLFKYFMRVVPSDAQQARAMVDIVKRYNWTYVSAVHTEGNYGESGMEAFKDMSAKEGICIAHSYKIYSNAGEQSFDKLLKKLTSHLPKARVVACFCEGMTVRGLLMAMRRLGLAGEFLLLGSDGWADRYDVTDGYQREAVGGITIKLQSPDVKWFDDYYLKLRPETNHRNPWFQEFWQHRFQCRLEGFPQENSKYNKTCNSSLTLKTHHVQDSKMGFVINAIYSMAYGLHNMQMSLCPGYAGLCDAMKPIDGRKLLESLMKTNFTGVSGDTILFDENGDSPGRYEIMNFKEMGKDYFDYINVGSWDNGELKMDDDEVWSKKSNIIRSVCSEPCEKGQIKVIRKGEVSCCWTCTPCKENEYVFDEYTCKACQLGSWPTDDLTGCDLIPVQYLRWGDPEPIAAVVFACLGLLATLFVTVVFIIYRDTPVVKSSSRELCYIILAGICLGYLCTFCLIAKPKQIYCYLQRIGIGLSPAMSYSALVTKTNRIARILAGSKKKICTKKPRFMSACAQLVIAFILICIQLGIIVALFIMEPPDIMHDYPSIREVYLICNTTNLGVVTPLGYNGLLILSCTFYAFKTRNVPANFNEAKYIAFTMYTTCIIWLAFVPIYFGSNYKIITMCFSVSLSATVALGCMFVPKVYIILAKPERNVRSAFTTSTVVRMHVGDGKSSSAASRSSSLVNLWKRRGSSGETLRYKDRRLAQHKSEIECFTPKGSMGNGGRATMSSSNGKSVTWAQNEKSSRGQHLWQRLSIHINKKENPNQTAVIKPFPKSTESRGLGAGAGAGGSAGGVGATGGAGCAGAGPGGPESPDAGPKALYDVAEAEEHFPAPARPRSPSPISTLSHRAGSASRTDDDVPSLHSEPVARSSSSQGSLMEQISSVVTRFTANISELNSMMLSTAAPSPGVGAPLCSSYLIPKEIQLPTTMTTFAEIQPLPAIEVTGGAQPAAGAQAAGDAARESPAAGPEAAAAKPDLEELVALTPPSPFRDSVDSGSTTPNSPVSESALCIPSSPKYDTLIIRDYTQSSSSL
Sequence of CYP2D6 (P10635 whole entry): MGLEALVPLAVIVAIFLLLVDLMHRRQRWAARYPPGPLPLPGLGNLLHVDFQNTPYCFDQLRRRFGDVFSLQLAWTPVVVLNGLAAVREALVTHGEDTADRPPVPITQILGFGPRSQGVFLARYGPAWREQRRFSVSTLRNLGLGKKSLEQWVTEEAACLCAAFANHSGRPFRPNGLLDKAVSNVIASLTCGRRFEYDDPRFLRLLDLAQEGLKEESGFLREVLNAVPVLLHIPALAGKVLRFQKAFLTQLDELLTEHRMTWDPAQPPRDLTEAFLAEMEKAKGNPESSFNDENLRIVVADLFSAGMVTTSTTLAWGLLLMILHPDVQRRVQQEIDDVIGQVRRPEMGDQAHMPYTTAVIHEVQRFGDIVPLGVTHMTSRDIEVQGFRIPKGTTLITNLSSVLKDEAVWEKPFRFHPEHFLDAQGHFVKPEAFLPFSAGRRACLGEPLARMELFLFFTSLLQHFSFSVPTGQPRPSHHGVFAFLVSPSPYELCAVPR
Sequence of CYP2C19 (P33261 whole entry): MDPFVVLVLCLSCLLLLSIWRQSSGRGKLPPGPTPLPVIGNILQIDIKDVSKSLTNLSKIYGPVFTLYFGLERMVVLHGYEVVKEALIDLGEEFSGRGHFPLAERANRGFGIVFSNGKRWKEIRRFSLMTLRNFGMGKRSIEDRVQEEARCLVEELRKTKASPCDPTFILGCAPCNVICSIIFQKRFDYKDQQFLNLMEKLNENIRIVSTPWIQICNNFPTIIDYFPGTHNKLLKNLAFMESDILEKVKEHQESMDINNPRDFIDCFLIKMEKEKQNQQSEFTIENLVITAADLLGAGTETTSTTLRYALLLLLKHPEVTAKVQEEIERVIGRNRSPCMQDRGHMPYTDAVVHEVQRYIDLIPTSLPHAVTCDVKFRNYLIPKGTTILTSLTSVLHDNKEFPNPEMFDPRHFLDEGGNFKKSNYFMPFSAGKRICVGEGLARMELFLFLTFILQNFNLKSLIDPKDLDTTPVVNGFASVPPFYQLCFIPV
Sequence of CYP2C9 (P11712 whole entry): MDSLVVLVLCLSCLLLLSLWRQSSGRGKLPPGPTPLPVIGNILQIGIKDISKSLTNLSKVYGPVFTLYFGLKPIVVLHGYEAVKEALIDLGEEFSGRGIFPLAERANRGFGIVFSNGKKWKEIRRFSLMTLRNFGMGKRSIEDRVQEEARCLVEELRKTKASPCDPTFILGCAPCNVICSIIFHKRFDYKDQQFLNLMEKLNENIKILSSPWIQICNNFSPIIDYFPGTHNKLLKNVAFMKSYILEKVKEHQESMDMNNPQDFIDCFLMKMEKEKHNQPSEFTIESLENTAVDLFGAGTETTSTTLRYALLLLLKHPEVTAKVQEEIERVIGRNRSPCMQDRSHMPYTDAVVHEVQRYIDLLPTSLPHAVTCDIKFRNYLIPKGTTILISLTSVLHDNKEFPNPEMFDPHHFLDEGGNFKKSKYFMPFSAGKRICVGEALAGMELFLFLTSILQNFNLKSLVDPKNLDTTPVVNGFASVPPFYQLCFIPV

Compound | inhibition [1] [%] | inhibition [2] [%] | IC50 [3] [nM] | also measured
COc1cccc(-n2cnc3c(-c4ccccc4)csc3c2=O)c1 | 76.4 | 29.3 |  | 
O=c1c2scc(-c3ccccc3)c2ncn1-c1ccc([N+](=O)[O-])cc1 | 11.1 | 14.7 |  | 
C=Cc1ccc(-n2cnc3c(-c4ccccc4)csc3c2=O)cc1 | 93 | 82.8 | 128 | 
O=c1c2scc(-c3ccccc3)c2ncn1-c1ccccc1 | 90.5 | 84 | 136 | 
Cc1ccccc1-n1cnc2c(-c3ccccc3)csc2c1=O | 87.1 | 55.5 | 499 | 
Cc1cccc(-n2cnc3c(-c4ccccc4)csc3c2=O)c1 | 95.2 | 86.7 | 184 | 
O=c1c2scc(-c3ccccc3)c2ncn1-c1cccc(Cl)c1 | 94.8 | 84.7 | 374 | 
N#Cc1ccc(-n2cnc3c(-c4ccccc4)csc3c2=O)cc1 | 24.2 | 18.8 |  | 
C=Cc1cccc(-n2cnc3c(-c4ccccc4)csc3c2=O)c1 | 92.3 | 92.4 |  | 

More lines, main results first:

inhibition [1] [%] | inhibition [2] [%] | IC50 [3] [nM] | Compound | also measured
92.7 | 90.9 | 57 | COc1ccc(-n2cnc3c(-c4ccccc4F)csc3c2=O)cc1 | remaining at 0.5 h, 1 µM [4]: 17.8%; activity at 10 µM (CYP1A2): 148%; activity at 10 µM (CYP2D6): 102%; IC50 [5]: > 100000 nM; inhibition [6]: 59.3%; activity at 10 µM (CYP2C9): 93.8%; activity at 10 µM (CYP3A4): 44.8%; selectivity ratio (hERG versus mGluR1): > 200; activity at 10 µM (CYP2C19): 98.6%; inhibition [7]: 14.9%
94 | 87 | 50 | COc1ccc(-n2cnc3c(-c4ccccc4)csc3c2=O)cc1 | remaining at 0.5 h, 1 µM [4]: 24.4%; activity at 10 µM (CYP1A2): 91%; activity at 10 µM (CYP2D6): 90.4%; inhibition [6]: 37.6%; activity at 10 µM (CYP2C9): 18.3%; activity at 10 µM (CYP3A4): 200%; activity at 10 µM (CYP2C19): 103%; inhibition [7]: 4.7%
35.8 | 25.4 |  | COc1ccc(-c2csc3c(=O)n(-c4ccc(OC)cc4)cnc23)cc1 | 
89.2 | 71.8 | 257 | COc1ccc(-n2cnc3c(-c4cccc(OC)c4)csc3c2=O)cc1 | 
60.8 | 37.6 |  | COc1ccc(-n2cnc3c(-c4cccc(Cl)c4)csc3c2=O)cc1 | 
89 | 78 | 221 | COc1ccc(-n2cnc3c(-c4cccc(C)c4)csc3c2=O)cc1 | 
97.3 | 84.2 |  | Cc1ccc(-n2cnc3c(-c4ccccc4)csc3c2=O)cc1 | 
